Experimental data taken from ChEMBL document CHEMBL1144531, “Novel selective inhibitors of neutral endopeptidase for the treatment of female sexual arousal disorder” (Bioorg Med Chem, 2007).

Experiments:
[1] = Inhibition of dog kidney cortex NEP at pH 7; parameters: species or system Canis lupus familiaris
[2] = species on record: Sus scrofa; test: Inhibition of pig ACE
How it was run: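 Porcine ACE; same format as the NEP assay. Substrate o-aminobenzoyl-Gly-Gly-p-nitro-Phe-Pro-OH, 10 µM final, in 50 mM Tris-Cl pH 7.4 (37 °C) with 300 mM NaCl. Stopped with 2 mM EDTA; fluorescence read-out. IC50 from dilution series.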

[3] = biological target: T1, Endothelin-converting enzyme 1 (Homo sapiens) (UniProt P42892); test: Inhibition of human ECE1
T1 sequence (whole entry): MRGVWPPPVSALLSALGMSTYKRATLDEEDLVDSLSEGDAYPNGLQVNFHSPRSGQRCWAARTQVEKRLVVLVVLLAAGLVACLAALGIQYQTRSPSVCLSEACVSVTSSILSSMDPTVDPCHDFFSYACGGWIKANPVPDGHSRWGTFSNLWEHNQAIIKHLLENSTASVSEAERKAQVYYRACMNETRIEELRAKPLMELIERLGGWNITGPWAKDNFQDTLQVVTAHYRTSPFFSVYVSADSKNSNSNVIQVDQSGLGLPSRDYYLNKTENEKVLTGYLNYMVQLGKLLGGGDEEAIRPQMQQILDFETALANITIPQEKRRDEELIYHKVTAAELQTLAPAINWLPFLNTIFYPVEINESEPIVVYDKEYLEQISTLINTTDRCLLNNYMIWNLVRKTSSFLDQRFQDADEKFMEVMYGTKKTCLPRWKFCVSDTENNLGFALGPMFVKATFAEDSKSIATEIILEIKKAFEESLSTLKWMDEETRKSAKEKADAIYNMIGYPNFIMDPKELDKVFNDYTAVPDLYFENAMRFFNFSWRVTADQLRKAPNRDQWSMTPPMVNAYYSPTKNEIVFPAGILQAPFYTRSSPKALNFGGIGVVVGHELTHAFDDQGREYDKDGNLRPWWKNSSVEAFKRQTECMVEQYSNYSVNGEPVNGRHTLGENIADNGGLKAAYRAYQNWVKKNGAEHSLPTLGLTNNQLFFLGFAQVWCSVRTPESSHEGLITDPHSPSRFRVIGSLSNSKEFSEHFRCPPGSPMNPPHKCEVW
How it was run: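 Human ECE-1, run like the ACE assay (50 mM Tris-Cl pH 7.4, 300 mM NaCl, EDTA stop), with Big ET-1 as substrate. IC50 from dilution series.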

[4] = Distribution coefficient, log D in n-octanol and phosphate buffer at pH 7.4; type: physicochemical
[5] = Metabolic stability in human liver microsomes at 1 uM; type: ADME, Microsome
How it was run: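 Human liver microsomes, 1 µM compound with 0.5 µM CYP. Reported as first-order compound disappearance half-life.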

[6] = Permeability from apical to basolateral side of the Caco-2 cell membrane at pH 7.4; type: ADME, cell-based; conditions: human, Caco-2, pH 7.4
How it was run: (§1)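 Caco-2 monolayers; apparent permeability (Papp) measured with pH 7.4 in both apical and basolateral chambers.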

[7] = Permeability from basolateral to apical side of the Caco-2 cell membrane at pH 7.4; type: ADME, cell-based; conditions: human, Caco-2, pH 7.4; how it was run: as §1
[8] = Inhibition of dog kidney cortex NEP at pH 7.4; parameters: species or system Canis lupus familiaris
[9] = Clearance in rat at 1 mg/kg, iv and 1 mg/kg, po; type: ADME, organism-based; conditions: in vivo
How it was run: (§2)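 Male CD rats, jugular vein cannulated under general anaesthesia; dosed 1 mg/kg iv (tail vein) and po (gavage). Serial 0.2 ml blood samples taken from the cannula into heparin, centrifuged to plasma, stabilised with 0.01 parts 85% phosphoric acid, frozen. Plasma levels measured by LC–MS–MS after C18 solid-phase extraction, with internal standard.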

[10] = Volume of distribution in rat at 1 mg/kg, iv and 1 mg/kg, po; type: ADME, organism-based; conditions: in vivo, read-out: Vdss; how it was run: as §2
[11] = Half life in rat at 1 mg/kg, iv and 1 mg/kg, po; type: ADME, organism-based; conditions: in vivo; how it was run: as §2
[12] = Fraction unbound ligand in rat at 1 mg/kg, iv and 1 mg/kg, po; type: ADME, organism-based; conditions: in vivo
How it was run: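 Fraction unbound in rat plasma measured at 1 µg/ml by equilibrium dialysis against isotonic Krebs–Ringer bicarbonate buffer, pH 7.4.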

[13] = Oral bioavailability in rat at 1 mg/kg, iv and 1 mg/kg, po; type: ADME, organism-based; conditions: in vivo; how it was run: as §2
[14] = Tmax in rat at 1 mg/kg, iv and 1 mg/kg, po; type: ADME, organism-based; conditions: in vivo; how it was run: as §2
[15] = species on record: Homo sapiens; test: Protein binding in human plasma at 1 ug/ml by equilibrium dialysis; conditions: read-out: PPB (converted)

Structure (SMILES)	IC50 [1] [nM]	Activity [2] [µM]	other results
COCCC(CC1(C(=O)NCCc2ccc(OC)cc2)CCCC1)C(=O)O (centres undefined)	369	> 3	–
COCCC(CC1(C(=O)Nc2nnc(Cc3ccccc3)s2)CCCC1)C(=O)O (centres undefined)	5	> 3	–
COCCC(CC1(C(=O)NCCCc2ccc(OC)cc2)CCCC1)C(=O)O (centres undefined)	2	> 3	–
CCCC(CC1(C(=O)Nc2nnc(CC)s2)CCCC1)C(=O)O (centres undefined)	60	> 3	–
COCC[C@H](CC1(C(=O)NC2(CO)Cc3ccccc3C2)CCCC1)C(=O)O	5.4	> 3	Activity [3]: > 3 µM; logD [4]: -0.2; half-life at 1 µM [5]: > 2 h; Papp A→B [6]: 1 ×10⁻⁶ cm/s; Papp B→A [7]: 2.5 ×10⁻⁶ cm/s; IC50 [8]: 14.2 nM; clearance [9]: 18 mL/min/kg; Vd [10]: 7.5 L/kg; half-life [11]: 4.8 h; fraction unbound [12]: 0.088; bioavailability [13]: 109%; Tmax [14]: < 1 h; fraction unbound at 1 ug/ml [15]: 0.228
CCCCC[C@@H]1C[C@H]1NC(=O)C1(CC(CCOC)C(=O)O)CCCC1 (relative stereo)	10	> 3	–
COCCC(CC1(C(=O)NCCCc2ccc(F)cc2)CCCC1)C(=O)O (centres undefined)	15	> 3	–
COCC(CC1(C(=O)N[C@H]2C[C@@H]2c2ccc(Cl)cc2)CCCC1)C(=O)O (relative stereo)	20	> 3	–
CCCCc1ccnc(NC(=O)C2(CC(CCOC)C(=O)O)CCCC2)c1 (centres undefined)	17	> 3	–
COCCC(CC1(C(=O)NC(C)Cc2ccccc2)CCCC1)C(=O)O (centres undefined)	426	> 3	–
COCCC(CC1(C(=O)N[C@H]2C[C@@H]2c2ccccc2)CCCC1)C(=O)O (relative stereo)	100	> 3	–
COCCC(CC1(C(=O)NCCCc2ccccc2)CCCC1)C(=O)O (centres undefined)	35	> 3	–
COCCC(CC1(C(=O)N[C@H]2C[C@@H]2c2ccc(Cl)cc2)CCCC1)C(=O)O (relative stereo)	21	> 3	–
